Results: PMC5346463 (Anticancer research, 2014)
Converted amounts (≈) assume the structure as drawn.

Tests used:
HIF-1α = test: Western blot of HIF-1α protein expression in MDA-MB-231 cells; type: cell-based; settings: hypoxic conditions (1% oxygen)
VEGF = test: Quantitative real-time PCR, VEGF mRNA in MDA-MB-231 cells; type: cell-based; settings: 10 μM, 8 h, normalized to Cyclophilin A, n=3
Procedure, shortened: (§1)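 MDA-MB-231 cells seeded at 3.5×10^5/well in six-well plates overnight. Treated 8 h with 10 μM test compound in medium under hypoxia (1% O2) or normoxia; controls got medium with […] DMSO. Total RNA isolated and reverse-transcribed. SYBR Green qPCR run with 40 ng cDNA/well, normalised to Cyclophilin A, n=3.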

PHD3 = test: Quantitative real-time PCR, PHD3 mRNA in MDA-MB-231 cells; type: cell-based; settings: 10 μM, 8 h, normalized to Cyclophilin A, n=3
Procedure, shortened: as §1

HIF1A = test: Quantitative real-time PCR, HIF1A mRNA in MDA-MB-231 cells; type: cell-based; settings: 10 μM, 8 h, normalized to Cyclophilin A, n=3
Procedure, shortened: as §1

[1] = Aqueous solubility, miniaturized shake-flask with LC-MS/MS; type: physicochemical; settings: for Solubility: room temperature
Procedure, shortened: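 Test compound (1.0 mg) shaken in 1 mL water or pH 7.0 phosphate buffer for 24 h at 450 rpm, room temperature. Suspension spun at 10,000 RPM for 15 min. Supernatant quantified by ESI LC-MS/MS on a PFP column using a 0.1% formic acid/MeOH gradient at 0.4 mL/min.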

[2] = Cytotoxicity, sulforhodamine B; type: cell-based; settings: human, MDA-MB-231 cells
Procedure, shortened: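 MDA-MB-231 cells (DMEM high glucose, 10% FBS, antibiotic/antimycotic) plated at 5,000 cells/well and left to adhere overnight at normoxia. Pre-incubated 1 h with titrated test compound, then cultured at normoxia (21% O2, 5% CO2) or hypoxia (1% O2, 5% CO2). SRB stain after 96 h, OD read at 540 nm. IC50 given as mean±SEM, n=3.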

SMILES	HIF-1α protein accumulation under hypoxic stress (western blot) (HIF-1α)	VEGF expression (qPCR) (VEGF; hypoxia (1% oxygen))	VEGF expression level (qPCR) (VEGF; normoxia)	PHD3 mRNA level (qPCR) (PHD3; hypoxia (1% oxygen))	PHD3 mRNA level (qPCR) (PHD3; normoxia)	HIF1A expression (qPCR) (HIF1A; hypoxia (1% oxygen))	HIF1A expression level (qPCR) (HIF1A; normoxia)	Solubility ([1]; Buffer pH 7.0, 24 h shaking)	Solubility ([1]; Water, 24 h shaking)	Aqueous solubility ([1]; buffer pH 7.0)	Aqueous solubility ([1]; water)	IC50 at 96 h [2]
OCc1ccc(-c2nn(Cc3ccccc3)c3ccccc23)o1 [YC-1, 3-(5′-hydroxymethyl-2′-furyl)-1-benzyl indazole]	not inhibited	remained repressed	significantly reduced	insignificant	enhancement of PHD3 mRNA levels	remained repressed	significantly reduced	0.94 µg/mL (≈ 3.09 µM)	1.241 µg/mL (≈ 4.08 µM)	0.9 µg/mL	1.2 µg/mL	
CC(=O)O[C@@]12CO[C@@H]1C[C@H](O)[C@@]1(C)C(=O)[C@H](O)C3=C(C)[C@@H](OC(=O)[C@H](O)[C@@H](NC(=O)OC(C)(C)C)c4ccccc4)C[C@@](O)([C@@H](OC(=O)c4ccccc4)[C@H]21)C3(C)C [Docetaxel]												< 0.005 µM
C[C@H]1O[C@@H](O[C@H]2[C@@H](O)C[C@H](O[C@H]3[C@@H](O)C[C@H](O[C@H]4CC[C@@]5(C)[C@H](CC[C@@H]6[C@@H]5C[C@@H](O)[C@]5(C)[C@@H](C7=CC(=O)OC7)CC[C@]65O)C4)O[C@@H]3C)O[C@@H]2C)C[C@H](O)[C@@H]1O [Digoxin]												0.25 ± 0.05 µM
